Test results published in ChEMBL document CHEMBL3525963, “Tissue distribution and elimination of [14C]apixaban in rats” (Drug Metab Dispos, 2011).

Columns and labels:
Set-up in all cases: dose 5 mg/kg, dosed compound name [14C]-apixaban, route oral
Settings in all cases: in vivo
[1] = system: Adrenal gland; assay: Biodistribution in pregnant Sprague-Dawley rat adrenal gland at 5 mg/kg, po administered as single dose measured after 8 hrs; assay type: ADME, organism-based
[2] = system: Brain; assay: Biodistribution in male Sprague-Dawley rat brain at 5 mg/kg, po administered as single dose measured after 0.5 hrs; assay type: ADME, organism-based
How it was run: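 Fasted male SD rats were dosed orally by gavage with a single 5 mg/kg (100 μCi/kg) dose of [14C]apixaban, formulated at 1.0 mg/mL and 20 μCi/mL in 0.5% Tween 80/Labrafil. One rat was euthanized per time point and the carcass frozen and sectioned at 40 µm. Brain was quantified by QWBA against [14C]glucose calibration standards, as µg eq/g (LLOQ 0.037 µg eq/g).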

[3] = system: Rattus norvegicus; assay: Biodistribution in male Sprague-Dawley rat bone marrow at 5 mg/kg, po administered as single dose measured after 24 hrs; assay type: ADME, organism-based
How it was run: (§1)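 Fasted male SD rats (225-252 g) each received one oral gavage dose of [14C]apixaban, 5 mg/kg (100 μCi/kg), in 0.5% Tween 80/Labrafil vehicle. One rat was killed per time point, from 0.5 to 168 h. Frozen carcasses were cut into 40 µm sagittal whole-body sections and read by QWBA phosphor imaging against [14C]glucose calibrants. Results are in µg apixaban eq/g; BLQ <0.037 µg eq/g.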

[4] = system: Liver; assay: Biodistribution in pregnant Sprague-Dawley rat liver at 5 mg/kg, po administered as single dose measured after 4 hrs; assay type: ADME, organism-based
How it was run: (§2)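 Fasted pregnant SD rats (n=6, 270-319 g) each received one oral gavage dose of [14C]apixaban, 5 mg/kg (100 μCi/kg), in 0.5% Tween 80/Labrafil. One rat was killed at each of 0.5, 1, 4, 8, 24 and 48 h. Carcasses were frozen in hexane/dry ice, cut into 40 µm sagittal sections, exposed to phosphor plates and quantified against [14C]glucose standards as µg eq/g. LLOQ was 0.037 µg eq/g.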

[5] = system: Spleen; assay: Biodistribution in pregnant Sprague-Dawley rat spleen at 5 mg/kg, po administered as single dose measured after 1 hr; assay type: ADME, organism-based
[6] = system: Muscle tissue; assay: Biodistribution in male Sprague-Dawley rat muscle at 5 mg/kg, po administered as single dose measured after 4 hrs; assay type: ADME, organism-based
How it was run: (§3)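 [14C]apixaban (1.0 mg/mL, 20 μCi/mL) in 0.5% Tween 80 in Labrafil, given by oral gavage at 100 μCi/kg to male rats (225-252 g) fasted overnight through 4 h post-dose. One rat per time point. Carcasses frozen in hexane/dry ice and cut into 40 µm sagittal sections. QWBA read on phosphor plates against [14C]glucose standards, reported as µg eq/g. LLOQ 0.037 µg eq/g.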

[7] = system: Blood; assay: Biodistribution in female Sprague-Dawley rat blood at 5 mg/kg, po administered as single dose measured after 1 hr; assay type: ADME, organism-based
How it was run: (§4)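 [¹⁴C]Apixaban given by oral gavage at 5 mg/kg (100 μCi/kg) in 0.5% Tween 80 in Labrafil (1.0 mg/mL dosing solution) to rats fasted overnight through 4 h post-dose. One rat per time point; carcass frozen in hexane/dry ice. Quantitative whole-body autoradiography used 40 µm sagittal sections and a phosphor imaging plate calibrated with [¹⁴C]glucose standards (0.001–6.5 μCi/g). Read-out in µg eq apixaban/g; LLOQ 0.037 μg eq/g.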

[8] = system: Rattus norvegicus; assay: Biodistribution in pregnant Sprague-Dawley rat placenta at 5 mg/kg, po administered as single dose measured after 1 hr; assay type: ADME, organism-based
[9] = system: Spleen; assay: Biodistribution in male Sprague-Dawley rat spleen at 5 mg/kg, po administered as single dose measured after 4 hrs; assay type: ADME, organism-based; how it was run: as §3
[10] = system: Muscle tissue; assay: Biodistribution in male Sprague-Dawley rat muscle at 5 mg/kg, po administered as single dose measured after 24 hrs; assay type: ADME, organism-based; how it was run: as §3
[11] = system: Spleen; assay: Biodistribution in pregnant Sprague-Dawley rat spleen at 5 mg/kg, po administered as single dose measured after 24 hrs; assay type: ADME, organism-based
[12] = system: Blood; assay: Biodistribution in male Sprague-Dawley rat blood at 5 mg/kg, po administered as single dose measured after 0.5 hrs; assay type: ADME, organism-based; how it was run: as §4
[13] = system: Rattus norvegicus; assay: Biodistribution in male Sprague-Dawley rat brown fat at 5 mg/kg, po administered as single dose measured after 0.5 hrs; assay type: ADME, organism-based, Brown adipose tissue
How it was run: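 Fasted male rats, 225-252 g, received [14C]apixaban by single oral gavage at 100 μCi/kg in 0.5% Tween 80/Labrafil. One rat was killed per time point and the carcass frozen. Tissue radioactivity was quantified by QWBA (40 µm sagittal sections, phosphor plate, [14C]glucose calibration) as µg eq apixaban/g, with LLOQ 0.037 μg eq/g.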

[14] = system: Rattus norvegicus; assay: Biodistribution in pregnant Sprague-Dawley rat pituitary gland at 5 mg/kg, po administered as single dose measured after 1 hr; assay type: ADME, organism-based
[15] = system: Rattus norvegicus; assay: Biodistribution in pregnant Sprague-Dawley rat amnion at 5 mg/kg, po administered as single dose measured after 1 hr; assay type: ADME, organism-based
[16] = system: Rattus norvegicus; assay: Biodistribution in pregnant Sprague-Dawley rat brown fat at 5 mg/kg, po administered as single dose measured after 24 hrs; assay type: ADME, organism-based, Brown adipose tissue; how it was run: as §2
[17] = system: Rattus norvegicus; assay: Biodistribution in male Sprague-Dawley rat brown fat at 5 mg/kg, po administered as single dose measured after 72 hrs; assay type: ADME, organism-based, Brown adipose tissue; how it was run: as §1
[18] = system: Lung; assay: Biodistribution in male Sprague-Dawley rat lung at 5 mg/kg, po administered as single dose measured after 1 hr; assay type: ADME, organism-based; how it was run: as §3
[19] = system: Lung; assay: Biodistribution in female Sprague-Dawley rat lung at 5 mg/kg, po administered as single dose measured after 4 hrs; assay type: ADME, organism-based; how it was run: as §4
[20] = system: Heart; assay: Biodistribution in male Sprague-Dawley rat heart at 5 mg/kg, po administered as single dose measured after 0.5 hrs; assay type: ADME, organism-based; how it was run: as §4
[21] = system: Adrenal gland; assay: Biodistribution in male Sprague-Dawley rat adrenal gland at 5 mg/kg, po administered as single dose measured after 1 hr; assay type: ADME, organism-based; how it was run: as §4
[22] = system: Brain; assay: Biodistribution in pregnant Sprague-Dawley rat brain at 5 mg/kg, po administered as single dose measured after 8 hrs; assay type: ADME, organism-based
[23] = system: Liver; assay: Biodistribution in female Sprague-Dawley rat liver at 5 mg/kg, po administered as single dose measured after 1 hr; assay type: ADME, organism-based
How it was run: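 Quantitative whole-body autoradiography was run after a single 5 mg/kg (100 μCi/kg) oral gavage to fasted female or pregnant SD rats, one rat per time point. Carcasses were frozen in hexane/dry ice, and 40 µm sagittal sections were dried at −20°C for at least 48 h. Sections were exposed to a phosphor plate alongside [14C]glucose standards (0.001–6.5 µCi/g). Results are µg eq/g, with LLOQ 0.037 µg eq/g.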

[24] = system: Rattus norvegicus; assay: Biodistribution in pregnant Sprague-Dawley rat brown fat at 5 mg/kg, po administered as single dose measured after 1 hr; assay type: ADME, organism-based, Brown adipose tissue
[25] = system: Adrenal gland; assay: Biodistribution in female Sprague-Dawley rat adrenal gland at 5 mg/kg, po administered as single dose measured after 0.5 hrs; assay type: ADME, organism-based; how it was run: as §4
[26] = Drug level in lactating Sprague-Dawley rat milk at 5 mg/kg, po administered as single dose; assay type: ADME, organism-based
How it was run: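 Lactating SD rats received a single oral gavage of 5 mg/kg (108 μCi/kg) in 0.5% Tween 80/Labrafil. Three rats were sampled per time point at 0.5-24 h. Oxytocin was given sc 15 min before milking under anesthesia. Milk, blood and plasma were counted in duplicate by liquid scintillation for 10 min and expressed as apixaban equivalents.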

Q: With `COc1ccc(-n2nc(C(N)=O)c3c2C(=O)N(c2ccc(N4CCCC[14C]4=O)cc2)CC3)cc1` as the compound, how does the Radiolabel recovery [1] read?
A: Its Radiolabel recovery is 0.18 ugequiv/g.

Q: What about the Radiolabel recovery [2] of the same compound?
A: Its Radiolabel recovery is 0.05 ugequiv/g.

Q: And the Radiolabel recovery [3]?
A: Its Radiolabel recovery is “Not sampled as not visualised in autoradiograph”.

Q: What about the Radiolabel recovery [4] of the same compound?
A: The Radiolabel recovery was 6.13 ugequiv/g.

Q: And the Radiolabel recovery [5]?
A: The Radiolabel recovery was 0.51 ugequiv/g.

Q: What about the Radiolabel recovery [6] of the same compound?
A: The Radiolabel recovery was 0.27 ugequiv/g.

Q: And the Radiolabel recovery [7]?
A: The Radiolabel recovery was 0.88 ugequiv/g.

Q: What about the Radiolabel recovery [8] of the same compound?
A: The Radiolabel recovery was 0.74 ugequiv/g.

Q: And the Radiolabel recovery [9]?
A: Its Radiolabel recovery is 0.28 ugequiv/g.

Q: What about the Radiolabel recovery [10] of the same compound?
A: The Radiolabel recovery was less than 0.037 ugequiv/g.

Q: What about the Radiolabel recovery [11] of the same compound?
A: The Radiolabel recovery was less than 0.037 ugequiv/g.

Q: And the Radiolabel recovery [12]?
A: Its Radiolabel recovery is 0.42 ugequiv/g.

Q: And the Radiolabel recovery [13]?
A: The Radiolabel recovery was 0.46 ugequiv/g.

Q: What about the Radiolabel recovery [14] of the same compound?
A: Its Radiolabel recovery is 0.93 ugequiv/g.

Q: And the Radiolabel recovery [15]?
A: Its Radiolabel recovery is 2.12 ugequiv/g.

Q: What about the Radiolabel recovery [16] of the same compound?
A: The Radiolabel recovery was “Not detected assumed BLQ”.

Q: What about the Radiolabel recovery [17] of the same compound?
A: Its Radiolabel recovery is “Not sampled as not visualised in autoradiograph”.

Q: And the Radiolabel recovery [18]?
A: The Radiolabel recovery was 0.7 ugequiv/g.

Q: What about the Radiolabel recovery [19] of the same compound?
A: The Radiolabel recovery was 0.51 ugequiv/g.

Q: And the Radiolabel recovery [20]?
A: The Radiolabel recovery was 0.33 ugequiv/g.

Q: What about the Radiolabel recovery [21] of the same compound?
A: The Radiolabel recovery was 1.2 ugequiv/g.

Q: And the Radiolabel recovery [22]?
A: Its Radiolabel recovery is less than 0.037 ugequiv/g.

Q: And the Radiolabel recovery [23]?
A: Its Radiolabel recovery is 4.31 ugequiv/g.

Q: And the Radiolabel recovery [24]?
A: Its Radiolabel recovery is 0.95 ugequiv/g.

Q: And the Radiolabel recovery [25]?
A: The Radiolabel recovery was 0.56 ugequiv/g.

Q: And the Radiolabel recovery [26]?
A: Its Radiolabel recovery is greater than 96%.
